Assay results published in ChEMBL document CHEMBL4028818, “Tricyclic 4,4-dimethyl-3,4-dihydrochromeno[3,4-d]imidazole derivatives as microsomal prostaglandin E2 synthase-1 (mPGES-1) inhibitors: SAR and in vivo efficacy in hyperalgesia pain model” (Bioorg Med Chem Lett, 2017).

Assays:
[1] = Metabolic stability in human liver microsomes assessed as parent compound remaining at 1 uM after 60 mins in presence of NADPH by LC/MS/MS analysis; assay type: ADME, microsome; conditions: read-out: Stability
Method in brief: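 Compound at 1.0 µM was incubated with liver microsomes (1.0 mg/mL protein) at 37 °C for 60 min. Samples were analysed by LC/MS/MS as % parent remaining. Run in triplicate.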

CYP1A2 = biological target: T1, CYP1A2 (Homo sapiens, UniProt P05177); assay: (§1) Inhibition of CYP1A2 in human liver microsomes at 10 uM measured after 20 mins in presence of NADPH by LC/MS/MS analysis relative to control; assay type: ADME; conditions: liver microsomes
T1 sequence (P05177 whole entry): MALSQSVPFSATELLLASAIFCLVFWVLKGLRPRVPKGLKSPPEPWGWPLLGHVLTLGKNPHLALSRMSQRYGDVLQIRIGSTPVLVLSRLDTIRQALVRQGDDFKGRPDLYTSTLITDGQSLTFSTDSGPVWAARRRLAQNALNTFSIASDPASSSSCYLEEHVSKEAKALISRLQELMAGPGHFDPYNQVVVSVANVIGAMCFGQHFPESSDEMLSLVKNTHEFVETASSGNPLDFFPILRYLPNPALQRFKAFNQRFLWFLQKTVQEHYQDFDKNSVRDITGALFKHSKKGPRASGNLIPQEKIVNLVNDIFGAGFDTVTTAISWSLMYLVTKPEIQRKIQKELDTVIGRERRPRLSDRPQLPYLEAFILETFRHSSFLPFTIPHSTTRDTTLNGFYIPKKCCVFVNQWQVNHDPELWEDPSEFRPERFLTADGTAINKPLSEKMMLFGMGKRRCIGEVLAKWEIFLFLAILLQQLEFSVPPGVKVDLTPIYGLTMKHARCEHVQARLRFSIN
Method in brief: (§2)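 CYP isoforms 1A2, 2D6, 3A4, 2C9 and 2C19 were tested at 1 and 10 µM. Results are % inhibition compared with a no-inhibitor control, run in triplicate.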

CYP2D6 = CYP2D6 (Homo sapiens, UniProt P10635); assay: (§3) Inhibition of CYP2D6 in human liver microsomes at 10 uM measured after 20 mins in presence of NADPH by LC/MS/MS analysis relative to control; assay type: ADME; conditions: liver microsomes; method in brief: as §2
[2] = Half life in Sprague-Dawley rat at 5 mg/kg, iv administered as single bolus dose; assay type: ADME, organism-based; conditions: in vivo
Method in brief: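 Male Sprague-Dawley rats were dosed i.v. in a vehicle of 20% NMP + 20% ethanol + 60% PEG 200. T1/2, CL and Vz were derived. Values are mean ± SD, n = 3.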

[3] = Cmax in Sprague-Dawley rat at 10 mg/kg, po; assay type: ADME, organism-based; set-up: dose 10 mg/kg, route oral; conditions: in vivo
Method in brief: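 Male Sprague-Dawley rats were dosed orally as a 0.5% methylcellulose suspension. Cmax, AUC0-24, Tmax, T1/2 and %F were determined. Values are mean ± SD, n = 3.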

Cytochrome P450 1A2 [4] = biological target: T2, Cytochrome P450 1A2 (Homo sapiens, UniProt P05177); assay: Inhibition of CYP1A2 in human liver microsomes at 1 uM measured after 20 mins in presence of NADPH by LC/MS/MS analysis; assay type: ADME; method in brief: as §2
T2 sequence (P05177 whole entry): T1 sequence (P05177 whole entry)

Cytochrome P450 3A4 = Cytochrome P450 3A4 (Homo sapiens, UniProt P08684); assay: Inhibition of CYP3A4 in human liver microsomes at 1 uM measured after 20 mins in presence of NADPH by LC/MS/MS analysis; assay type: ADME; method in brief: as §2
Cytochrome P450 2C9 = Cytochrome P450 2C9 (Homo sapiens, UniProt P11712); assay: Inhibition of CYP2C9 in human liver microsomes at 1 uM measured after 20 mins in presence of NADPH by LC/MS/MS analysis; assay type: ADME; method in brief: as §2
Cavia porcellus = assay: Analgesic activity in Dunkin Hartley guinea pig hyperalgesia pain model assessed as inhibition of LPS-induced thermal hyperalgesia at 100 mg/kg, po qd administered 4 hrs prior to LPS stimulation measured after 4.5 hrs by plantar test relative to control; assay type: functional
Method in brief: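 LPS was injected into the guinea pig plantar to induce thermal hyperalgesia, and compound was given orally. Response is expressed as % hyperalgesia, with a saline-injected naive group as 0% and the vehicle-treated LPS group as 100%. Values are mean ± SEM, n = 8 per dose group.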

[5] = Plasma concentration in Dunkin Hartley guinea pig model of LPS-induced thermal hyperalgesia pain at 100 mg/kg, po qd measured 7 hrs post dose by LC/MS/MS analysis; assay type: ADME, organism-based, Cavia porcellus
Method in brief: (§4)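 In the guinea pig LPS thermal hyperalgesia model, plasma and CSF drug levels were measured at the pharmacodynamic time point after oral dosing. Concentrations are means of n = 8 animals per dose group.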

[6] = Drug uptake in CSF of Dunkin Hartley guinea pig model of LPS-induced thermal hyperalgesia pain at 100 mg/kg, po qd measured 7 hrs post dose by LC/MS/MS analysis; assay type: ADME, organism-based, Cavia porcellus, Cerebrospinal fluid; conditions: read-out: Drug uptake; method in brief: as §4
[7] = biological target: T3, Prostaglandin E synthase (Homo sapiens) (UniProt O14684); assay: Inhibition of recombinant human mPGES-1 expressed in CHO cells assessed as reduction in PGE2 formation at 1 uM using PGH2 a substrate preincubated for 10 mins followed by substrate addition measured after 1 min relative to control; assay type: cell-based
T3 sequence (whole entry): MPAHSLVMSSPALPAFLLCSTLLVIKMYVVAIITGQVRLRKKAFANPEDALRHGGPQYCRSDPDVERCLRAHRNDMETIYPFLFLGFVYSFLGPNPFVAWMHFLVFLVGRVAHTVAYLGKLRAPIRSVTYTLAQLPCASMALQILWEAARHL
Method in brief: (§5)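 mPGES-1 enzyme inhibition. % inhibition values are means of two experiments in duplicate. IC50 values were derived from graphs of at least two experiments in duplicate.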

[8] = biological target: T3, Prostaglandin E synthase (Homo sapiens); assay: Inhibition of recombinant human mPGES-1 expressed in CHO cells assessed as reduction in PGE2 formation at 10 uM using PGH2 a substrate preincubated for 10 mins followed by substrate addition measured after 1 min relative to control; assay type: cell-based; method in brief: as §5
Cytochrome P450 1A2 [9] = biological target: T2, Cytochrome P450 1A2; assay: as §1; assay type: ADME; conditions: microsomes, 20 min, 10 µM; method in brief: as §2
Cytochrome P450 2D6 = Cytochrome P450 2D6 (Homo sapiens, UniProt P10635); assay: as §3; assay type: ADME; conditions: microsomes, 20 min, 10 µM; method in brief: as §2
[10] = Cmax in Guinea pig at 100 mg/kg, po; assay type: ADME, organism-based, Cavia porcellus; set-up: dose 100 mg/kg, route oral; conditions: in vivo
Method in brief: (§6)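 Single oral dose given to guinea pigs as a 0.5% methylcellulose suspension. Values are mean ± SD, n = 3.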

[11] = AUC (0 to 24 hrs) in Guinea pig at 100 mg/kg, po; assay type: ADME, organism-based, Cavia porcellus; set-up: time < 24 hr, dose 100 mg/kg, route oral; conditions: in vivo; method in brief: as §6
[12] = Tmax in Guinea pig at 100 mg/kg, po; assay type: ADME, organism-based, Cavia porcellus; conditions: in vivo; method in brief: as §6
[13] = Drug uptake in CSF of Dunkin Hartley guinea pig model of LPS-induced thermal hyperalgesia pain at 200 mg/kg, po qd measured 7 hrs post dose by LC/MS/MS analysis; assay type: ADME, organism-based, Cavia porcellus, Cerebrospinal fluid; conditions: read-out: Drug uptake; method in brief: as §4

Chain of Cytochrome P450 2C9 (P11712 whole entry): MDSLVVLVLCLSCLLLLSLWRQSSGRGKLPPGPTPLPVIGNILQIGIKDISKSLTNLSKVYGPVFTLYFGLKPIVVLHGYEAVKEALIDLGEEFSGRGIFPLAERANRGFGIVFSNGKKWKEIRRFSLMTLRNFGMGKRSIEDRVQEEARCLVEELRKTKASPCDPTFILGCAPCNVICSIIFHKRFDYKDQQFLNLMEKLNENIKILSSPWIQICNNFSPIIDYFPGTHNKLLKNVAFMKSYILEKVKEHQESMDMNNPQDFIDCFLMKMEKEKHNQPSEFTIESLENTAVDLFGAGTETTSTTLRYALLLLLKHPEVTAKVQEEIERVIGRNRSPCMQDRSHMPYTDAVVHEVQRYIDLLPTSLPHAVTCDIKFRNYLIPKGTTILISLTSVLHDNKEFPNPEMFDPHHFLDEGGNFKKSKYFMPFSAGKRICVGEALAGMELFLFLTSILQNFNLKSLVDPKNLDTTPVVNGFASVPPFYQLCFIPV
Chain of Cytochrome P450 3A4 (P08684 whole entry): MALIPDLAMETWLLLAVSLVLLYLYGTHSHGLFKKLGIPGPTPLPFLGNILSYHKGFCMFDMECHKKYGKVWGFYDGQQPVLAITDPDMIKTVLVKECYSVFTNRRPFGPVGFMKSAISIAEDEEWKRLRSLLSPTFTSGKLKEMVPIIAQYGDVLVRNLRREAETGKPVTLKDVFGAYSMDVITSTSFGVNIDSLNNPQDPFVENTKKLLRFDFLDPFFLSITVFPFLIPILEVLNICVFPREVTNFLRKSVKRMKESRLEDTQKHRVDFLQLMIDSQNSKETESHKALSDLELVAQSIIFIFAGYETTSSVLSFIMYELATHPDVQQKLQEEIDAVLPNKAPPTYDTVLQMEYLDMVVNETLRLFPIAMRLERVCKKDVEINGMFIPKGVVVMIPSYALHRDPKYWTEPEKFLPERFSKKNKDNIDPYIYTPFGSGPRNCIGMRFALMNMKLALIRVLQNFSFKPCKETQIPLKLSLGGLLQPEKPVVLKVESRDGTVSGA
Chain of Cytochrome P450 2D6 (P10635 whole entry): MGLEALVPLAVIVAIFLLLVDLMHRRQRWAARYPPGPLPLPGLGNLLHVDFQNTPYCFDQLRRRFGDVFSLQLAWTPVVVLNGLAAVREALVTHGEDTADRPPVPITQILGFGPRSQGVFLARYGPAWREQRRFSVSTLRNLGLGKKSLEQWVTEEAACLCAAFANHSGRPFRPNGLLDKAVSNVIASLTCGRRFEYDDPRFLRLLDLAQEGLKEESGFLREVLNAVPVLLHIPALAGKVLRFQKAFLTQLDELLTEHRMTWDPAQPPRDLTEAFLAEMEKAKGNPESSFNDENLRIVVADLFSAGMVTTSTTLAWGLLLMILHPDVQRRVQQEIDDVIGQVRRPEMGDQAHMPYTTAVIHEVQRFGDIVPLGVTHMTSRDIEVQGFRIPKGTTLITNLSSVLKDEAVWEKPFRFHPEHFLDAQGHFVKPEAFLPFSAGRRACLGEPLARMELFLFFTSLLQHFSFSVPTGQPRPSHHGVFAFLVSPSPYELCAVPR
Chain of CYP2D6 (P10635 whole entry): as above

Row | SMILES | remaining at 1 h, 1 µM [1] [%] | inhibition at 20 min, 10 µM (CYP1A2) [%] | inhibition at 20 min, 10 µM (CYP2D6) [%] | half-life [2] [min] | Cmax [3] [ng/mL] | inhibition (INH) (Cytochrome P450 1A2 [4]) | inhibition (INH) (Cytochrome P450 3A4) | inhibition (INH) (Cytochrome P450 2C9) | inhibition in vivo at 100 mg/kg (Cavia porcellus) [%] | concentration at 7 h [5] [µM] | concentration at 7 h [6] [nM] | inhibition [7] [%] | inhibition [8] [%] | inhibition (INH) (Cytochrome P450 1A2 [9]) | inhibition (INH) (Cytochrome P450 2D6) | Cmax [10] [ng/mL] | AUC(0-t) at 24 h [11] [ng·h/mL] | Tmax [12] [h] | concentration at 7 h [13] [nM]
1 | CC1(C)Oc2cc(C#Cc3cc(Cl)ccc3F)ccc2-c2[nH]c(-c3c(F)cccc3Cl)nc21 | 76 | 33.9 | 26.6 | 330 | 1180 | Not Active | Not Active | Not Active | 26 | 13.8 | 2.63 | – | – | – | – | – | – | – | –
2 | CC1(C)Oc2cc(-c3cccc(OC(F)(F)F)c3)ccc2-c2[nH]c(-c3c(F)cccc3Cl)nc21 | 84 | – | – | 592 | 826 | Not Active | Not Active | Not Active | – | – | – | 97.9 | 91.8 | Not Active | Not Active | 803 | 13400 | 24 | 9.22
